# From PubChem BioAssay
# Activity calls are given as the source filed them.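 The calls were made as follows, unless noted: active = viability at or below 10% of carrier control in both of two separate runs; inconclusive = viability at or below 10% in only one of the two runs; inactive = the rest.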
# Legend:
# [1] = Her2 expression decrease, cell viability multiplex – SKBR3 breast tumor cells, AlphaScreen, ATP viability, primary screen (AID 461;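 active = Her2 level under about 52% in both replicate screens, with viability over 70% of control, limit read from the data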;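 as to Her2 level: lower value means less Her2 protein in the cells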;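 as to viability: percent of carrier control wells set as 100% viability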); details: SKBR3 Her2 protein level, 18-24 h, measured here: SKBR3 viability, ATP luminescence, at 10 µM
# [2] = biological target: Receptor tyrosine-protein kinase erbB-2 (Homo sapiens) (UniProt P04626); assay: as above; details: 18-24 h, at 10 µM, stronger effect = lower value
# [3] = reduced viability of SK-BR-3 breast cancer cells – cell-based, 24 h, human, pilot screen (AID 572); details: SK-BR-3 viability, CellTiter-Glo luminescence, at 10 µM, stronger effect = lower value;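 also: compound exposure lasted between 18 and 24 h rather than exactly 24 h; 100% = carrier-treated control wells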
# [4] = HUVEC growth inhibition – cell-based, human, primary screen (AID 575;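 active = viability at or below 30% in both replicate assays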;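 also: 100% = median of untreated cell wells with 0.1% DMSO on each plate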); details: HUVEC proliferation, CellTiter-Glo luminescence, 72 h; at 10 µM; stronger effect = lower value
# Summary of the method: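 Timing: 72 h treatment at 37 °C; material: HUVEC primary cells; technique: CellTiter-Glo luminescence measuring cellular ATP; controls: vehicle and MePR control wells; measure: percent of median DMSO-control luminescence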
# [5] = H69AR cell proliferation blockers – human, duplicate replicates, primary screen (AID 580;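 active = viability at or under a set limit in both replicates, limit being median viability minus 3 SD, cut at about 48% in these data, passing the limit was not always enough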;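 also: 100% = mean luminescence of untreated wells and 0% = no signal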); details: H69AR lung tumor cells viability, ATP luminescence, 72 h; at 10 µM; stronger effect = lower value
# [6] = MRP1 drug-resistance reversers in H69AR cells – cell-based, doxorubicin co-treatment, pilot screen (AID 601;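 active = viability loss from added drug above about 55%, and viability with drug at most 40%, in both replicates, limit read from the data, passing the limit was not always enough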); details: CellTiter-Glo, 72 h, at 10 µM; for differential viability (reversal): stronger effect = higher value
# [7] = yeast transport mutant growth inhibition pilot in 384-well plates, post-Golgi transport modulator project (AID 636; in the data active = inhibition above about 31%); details: absorbance 615 nm, about 18 h, stronger effect = higher value
# [8] = growth suppression of yeast trafficking mutant, preliminary HTS, modulators of trafficking downstream of Golgi apparatus project, 1536-format plate, OD 615 nm (AID 637; in the data active = inhibition above about 30%); details: yeast transport mutant growth, absorbance 615 nm, 18 h; stronger effect = higher value
# [9] = H69AR cells + 2 uM doxorubicin, measured here: viability with 2 uM doxorubicin, stronger effect = lower value
# [10] = H69AR cells, compound alone cytotoxicity
# Receptor tyrosine-protein kinase erbB-2 (Homo sapiens), sequence (P04626 whole entry, looked up): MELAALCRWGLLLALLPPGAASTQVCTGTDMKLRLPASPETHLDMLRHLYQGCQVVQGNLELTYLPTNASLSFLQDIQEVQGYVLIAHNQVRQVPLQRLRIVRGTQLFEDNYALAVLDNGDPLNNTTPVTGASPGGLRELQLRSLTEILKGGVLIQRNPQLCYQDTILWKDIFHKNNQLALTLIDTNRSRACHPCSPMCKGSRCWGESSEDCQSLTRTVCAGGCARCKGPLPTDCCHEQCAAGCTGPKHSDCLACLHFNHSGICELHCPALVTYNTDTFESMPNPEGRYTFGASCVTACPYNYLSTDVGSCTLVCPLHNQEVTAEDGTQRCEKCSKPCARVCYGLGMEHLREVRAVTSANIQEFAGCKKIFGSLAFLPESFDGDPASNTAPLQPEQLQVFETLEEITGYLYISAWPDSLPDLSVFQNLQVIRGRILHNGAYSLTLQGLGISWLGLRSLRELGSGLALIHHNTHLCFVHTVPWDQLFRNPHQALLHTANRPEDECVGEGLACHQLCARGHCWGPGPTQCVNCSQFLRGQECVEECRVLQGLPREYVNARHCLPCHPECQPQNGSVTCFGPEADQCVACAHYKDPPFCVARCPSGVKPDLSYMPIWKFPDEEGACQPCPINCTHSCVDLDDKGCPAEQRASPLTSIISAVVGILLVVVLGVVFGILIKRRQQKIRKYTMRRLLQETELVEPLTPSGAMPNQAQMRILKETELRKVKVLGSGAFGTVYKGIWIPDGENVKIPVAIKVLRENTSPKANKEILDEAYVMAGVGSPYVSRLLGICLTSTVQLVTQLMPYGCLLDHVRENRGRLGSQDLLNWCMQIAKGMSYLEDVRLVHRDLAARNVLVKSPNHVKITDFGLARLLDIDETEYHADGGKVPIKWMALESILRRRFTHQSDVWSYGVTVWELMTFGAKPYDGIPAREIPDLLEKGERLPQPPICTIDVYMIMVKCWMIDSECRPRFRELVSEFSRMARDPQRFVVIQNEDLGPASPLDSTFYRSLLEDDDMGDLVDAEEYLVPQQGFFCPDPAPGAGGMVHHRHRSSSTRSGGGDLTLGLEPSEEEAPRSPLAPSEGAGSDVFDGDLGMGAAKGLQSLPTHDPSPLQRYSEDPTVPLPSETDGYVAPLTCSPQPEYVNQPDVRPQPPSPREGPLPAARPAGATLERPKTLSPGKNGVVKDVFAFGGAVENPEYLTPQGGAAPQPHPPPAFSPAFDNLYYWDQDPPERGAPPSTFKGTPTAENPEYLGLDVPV
SMILES,viability [1] [%],Her2 level [2],viability [3],viability [4],viability [5],differential viability (reversal) ([6]; H69AR cells + 2 uM doxorubicin),"viability [6, 9] [%]","viability [6, 10] [%]",inhibition [7],inhibition [8]
Cc1cccc(N2CN=c3s/c(=C\c4ccncc4)c(=O)n3C2)c1,86.5,68% (inactive),86.5% (inactive),77.4% (inactive),80.8% (inactive),-10.2% (inactive),91,80.8,-1.32% (inactive),-2.42% (inactive)
CNC(=O)CSc1nnc(-c2ccc(S(=O)(=O)N3CCCC3)cc2)n1-c1cccc(C)c1C,79.5,78.5% (inactive),79.5% (inactive),86.4% (inactive),88.9% (inactive),11.7% (inactive),77.2,88.9,-4.86% (inactive),-1.15% (inactive)
Cc1ccc(CCC(=O)Nc2ccc(S(N)(=O)=O)cc2)o1,87.5,116% (inactive),87.5% (inactive),98.4% (inactive),109% (inactive),7.87% (inactive),101,109,1.33% (inactive),6.23% (inactive)
COc1cccc(-n2nnnc2SCC(=O)NCc2ccco2)c1,117,92.5% (inactive),117% (inactive),90.5% (inactive),83.2% (inactive),5.98% (inactive),77.2,83.2,-4.8% (inactive),4.52% (inactive)
COCC(=O)N(Cc1cc2cc(OC)ccc2[nH]c1=O)c1ccccc1,104,112% (inactive),104% (inactive),90.3% (inactive),90.4% (inactive),3.91% (inactive),86.5,90.4,-2.86% (inactive),-6% (inactive)
CCN(Cc1nc2cc(OC)c(OC)cc2c(=O)[nH]1)C(=O)c1ccc(S(=O)(=O)N(C)C)cc1,113,106% (inactive),113% (inactive),88.2% (inactive),109% (inactive),10.3% (inactive),98.5,109,-3.07% (inactive),3.44% (inactive)
O=C(CN1CCN(c2ncccn2)CC1)Nc1ccccc1-n1cccc1,102,79% (inactive),102% (inactive),81.4% (inactive),92.9% (inactive),2.44% (inactive),90.5,92.9,-1.43% (inactive),-6.83% (inactive)
CCOC(=O)CSc1nnc(-c2ccc(S(=O)(=O)N3CCOCC3)cc2)n1-c1ccccc1,93,83.5% (inactive),93% (inactive),94.4% (inactive),105% (inactive),17.4% (inactive),87.7,105,-1.97% (inactive),1.43% (inactive)
COC(=O)c1ccccc1NC(=O)Cn1ccnc1,110,88.5% (inactive),110% (inactive),80.8% (inactive),97.7% (inactive),-3.07% (inactive),101,97.7,-2.3% (inactive),1.11% (inactive)
COc1ccc(C(=O)NCc2ccccc2OC)cc1,110,100% (inactive),110% (inactive),93.8% (inactive),105% (inactive),9.52% (inactive),95.8,105,-6.58% (inactive),-3.17% (inactive)
CC(C)(C)C(=O)Cn1c(=N)n(Cc2ccccc2)c2ccccc21,84.5,81.5% (inactive),84.5% (inactive),53.3% (inactive),76.2% (inactive),-0.985% (inactive),77.1,76.2,-3.2% (inactive),-2.3% (inactive)
CCOC(=O)c1[nH]c2ccccc2c1NC(=O)C(C)(C)C,102,96% (inactive),102% (inactive),80.6% (inactive),96.6% (inactive),2.35% (inactive),94.2,96.6,-5.33% (inactive),1.67% (inactive)
CC(=O)Nc1ccc(OCC(O)CN2CCN(c3cccc(Cl)c3)CC2)cc1 (stereo not given),76.5,82% (inactive),76.5% (inactive),79.5% (inactive),88.4% (inactive),6.8% (inactive),81.5,88.4,-7.84% (inactive),5.74% (inactive)
O=C(CSc1nnc(CNC(=O)c2c(F)cccc2Cl)o1)c1ccccc1,94.5,107% (inactive),94.5% (inactive),112% (inactive),92.1% (inactive),-1.57% (inactive),93.7,92.1,0.38% (inactive),-0.67% (inactive)
CCOC(=O)N1CCN(C(=O)Cn2ncn3nc(-c4cccs4)cc3c2=O)CC1,97,136% (inactive),97% (inactive),111% (inactive),90.9% (inactive),-9.68% (inactive),101,90.9,1.71% (inactive),0.33% (inactive)
O=[n+]1c2c(n([O-])c3cc(F)c(N4CCCC4)cc31)CCC2,101,86.5% (inactive),101% (inactive),90.6% (inactive),74% (inactive),5.59% (inactive),68.4,74,-2.57% (inactive),1.9% (inactive)

SMILES,viability [1] [%],Her2 level [2],viability [3],viability [4],viability [5],differential viability (reversal) ([6]; H69AR cells + 2 uM doxorubicin),"viability [6, 9] [%]","viability [6, 10] [%]",inhibition [7],inhibition [8]
O=c1cc(-c2ccccc2)[nH]c2nc3ccccc3n12,90.5,60.5% (inactive),90.5% (inactive),35.5% (inactive),9.48% (active),-49.3% (inactive),58.8,9.48,-2.76% (inactive),-2.73% (inactive)
COc1cc(C(=O)N2CCN(C(=O)CC(C)C)CC2)cc(OC)c1OC,93.5,106% (inactive),93.5% (inactive),101% (inactive),91.3% (inactive),-6.59% (inactive),97.9,91.3,2.63% (inactive),13.2% (inactive)
CN(Cc1ccccc1)C(=O)CNC(=O)Cn1cnc2ccccc2c1=O,100,83% (inactive),100% (inactive),91.9% (inactive),100% (inactive),9.23% (inactive),90.8,100,-3.11% (inactive),-5.71% (inactive)
CCOc1ccc(-c2nnn(CCC(=O)O)n2)cc1OC,95.5,84% (inactive),95.5% (inactive),104% (inactive),102% (inactive),12.1% (inactive),89.8,102,-4.93% (inactive),-0.16% (inactive)
CCOC(=O)C1CCN(S(=O)(=O)c2cc(Cl)c(C)cc2OC)CC1,90,92.5% (inactive),90% (inactive),105% (inactive),85.2% (inactive),-9.44% (inactive),94.6,85.2,-2.5% (inactive),-3.39% (inactive)
Cn1c(=O)c2c(nc(CN3CCOCC3)n2CC(O)CO)n(C)c1=O (stereo not given),111,107% (inactive),111% (inactive),104% (inactive),86.2% (inactive),-4.93% (inactive),91.1,86.2,-3.9% (inactive),2.46% (inactive)
O=C(COc1ccccc1)N1CCN(C(=O)c2cccc(F)c2)CC1,112,90% (inactive),112% (inactive),102% (inactive),101% (inactive),13.9% (inactive),86.7,101,-8.11% (inactive),6.72% (inactive)
CSc1nnc(-c2nnc(SC)n2-c2ccccc2)n1-c1ccccc1,87,83.5% (inactive),87% (inactive),89.8% (inactive),98.3% (inactive),9.77% (inactive),88.6,98.3,-5.73% (inactive),6.77% (inactive)
CCCc1nnc(NC(=O)CCC(=O)N2CCN(CCOc3ccc(C)cc3)CC2)s1,93.5,74% (inactive),93.5% (inactive),92% (inactive),93.2% (inactive),-6.29% (inactive),99.4,93.2,-4.03% (inactive),-2.83% (inactive)
COc1cc2[nH]c(=O)n(CCC(=O)N3CCc4ccccc4C3)c(=O)c2cc1OC,102,106% (inactive),102% (inactive),116% (inactive),92.4% (inactive),-2.6% (inactive),95,92.4,-4.73% (inactive),-2.33% (inactive)
CCOC(=O)N1CCN(C(=O)C2CC(=O)N(Cc3ccc(OC)cc3)C2)CC1 (stereo not given),96.5,91% (inactive),96.5% (inactive),112% (inactive),93.3% (inactive),-3.47% (inactive),96.8,93.3,-4.34% (inactive),-1.45% (inactive)
CC(C)Cn1c(=O)c(C(=O)Nc2ccccc2S(N)(=O)=O)c(O)c2ccccc21,118,91.5% (inactive),118% (inactive),62.9% (inactive),16.1% (active),-11.4% (inactive),27.5,16.1,10.3% (inactive),8.67% (inactive)
COc1cccc(CNc2nc3nc(C)c(Cl)c(C)n3n2)c1,86.5,99.5% (inactive),86.5% (inactive),95.1% (inactive),83.6% (inactive),0.33% (inactive),83.3,83.6,-4.93% (inactive),-2.38% (inactive)
COC(=O)C(C)Sc1nc2c(c(=O)n(C)c(=O)n2C)n1Cc1cccc(C)c1 (stereo not given),97.5,86.5% (inactive),97.5% (inactive),79.7% (inactive),91.5% (inactive),8.71% (inactive),82.8,91.5,-0.26% (inactive),-0.32% (inactive)
CCCCS(=O)(=O)NC1=NCN(C2CCN(Cc3ccccc3)CC2)CN1,116,98.5% (inactive),116% (inactive),91.5% (inactive),111% (inactive),9.66% (inactive),101,111,-2.7% (inactive),-2.22% (inactive)
